These results are taken from paper PMC12363949 (bioRxiv, 2025).

Assay [1] deals with Pf20S β5 subunit. The experiment in a line: Gel-based competition with activity-based probe Me4BodipyFL-Ahx3Leu3VS, β5 band. The class given is biochemical, Plasmodium falciparum. To be noted: preincubation of recombinant Pf20S with inhibitor before probe; denaturing gel. Put shortly:
(§1)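 Baculovirus-expressed Pf20S from Sf9 cells, purified by Streptactin affinity and size exclusion, preincubated with test compound. Then 2 μM Me4BodipyFL-Ahx3Leu3VS added, 16 h at room temperature. Samples heated 5 min at 99°C in LDS buffer with 250 μM DTT, run on 12% Bis-Tris gel in MOPS SDS buffer at 120 V. Imaged at 470 nm excitation / 530 nm emission; bands quantified densitometrically.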

Assay [2] deals with c20S β2 (Homo sapiens, UniProt P49720+Q99436). The experiment in a line: Human c20S β2 inhibition assay, fluorogenic substrate Z-VLR-amc. Type of assay: biochemical.
In assay [3] the test system is Pf20S β2 subunit. The assay is described as follows: Gel-based competition with activity-based probe Me4BodipyFL-Ahx3Leu3VS, β2 band. Type of assay: biochemical, Plasmodium falciparum. To be noted: preincubation of recombinant Pf20S with inhibitor before probe; denaturing gel. Put shortly:
as §1

In assay [4] the target is Pf20S β1 (Plasmodium falciparum, UniProt Q8I0U7+Q8I6T3). The experiment in a line: Pf20S β1 subunit activity/inhibition assay, fluorogenic substrate Ac-nPnD-amc. The class given is biochemical.
For assay [5], the target named is Pf20S β2 (Plasmodium falciparum, UniProt Q8I261+Q8I6T3). The assay is described as follows: Pf20S β2 subunit activity/inhibition assay, fluorogenic substrate Z-VLR-amc. Type of assay: biochemical.
Assay [6] deals with Pf20S β5 (Plasmodium falciparum, UniProt A0A5K1K7U1+Q8IJT1). The experiment in a line: Pf20S β5 subunit activity/inhibition assay, fluorogenic substrate Ac-FNKL-amc. The class given is biochemical. To be noted: 200 nM PA28α.
Assay [7] addresses incorrectly assembled half-Pf20S (immature half proteasome with Ump1) (Plasmodium falciparum) (UniProt Q8I6T3). The experiment in a line: cryo-EM structure.

A word on the IC50: it is the concentration that gives 50% inhibition. A lower IC50 goes with greater potency. What is called stoichiometry N is the number of molecules, sites or subunits per partner or assembly.

Sequence of Pf20S β2 (Q8I6T3 42-270): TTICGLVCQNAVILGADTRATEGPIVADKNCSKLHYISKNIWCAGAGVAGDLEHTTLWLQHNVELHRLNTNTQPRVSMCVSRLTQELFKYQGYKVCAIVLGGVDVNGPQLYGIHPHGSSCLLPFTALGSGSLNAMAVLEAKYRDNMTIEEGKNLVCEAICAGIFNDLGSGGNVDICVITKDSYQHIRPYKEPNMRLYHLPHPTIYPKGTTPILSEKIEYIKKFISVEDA
Sequence of Pf20S β2 (Q8I261 1-218): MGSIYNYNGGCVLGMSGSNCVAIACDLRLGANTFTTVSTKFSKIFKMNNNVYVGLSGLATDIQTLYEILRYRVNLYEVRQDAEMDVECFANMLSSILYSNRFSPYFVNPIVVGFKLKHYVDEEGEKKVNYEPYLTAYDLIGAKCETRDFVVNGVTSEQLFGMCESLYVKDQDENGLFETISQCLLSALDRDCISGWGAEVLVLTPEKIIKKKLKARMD
Sequence of Pf20S β2 (Q06323 whole entry partner): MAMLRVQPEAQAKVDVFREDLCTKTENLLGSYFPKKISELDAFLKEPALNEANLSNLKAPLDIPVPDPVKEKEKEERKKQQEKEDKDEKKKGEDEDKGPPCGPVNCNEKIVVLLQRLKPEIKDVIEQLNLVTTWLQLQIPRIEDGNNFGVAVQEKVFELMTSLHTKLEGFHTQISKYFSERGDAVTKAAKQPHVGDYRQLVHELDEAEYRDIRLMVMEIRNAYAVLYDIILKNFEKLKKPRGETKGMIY
Sequence of Pf20S β1 (Q8I0U7 31-282): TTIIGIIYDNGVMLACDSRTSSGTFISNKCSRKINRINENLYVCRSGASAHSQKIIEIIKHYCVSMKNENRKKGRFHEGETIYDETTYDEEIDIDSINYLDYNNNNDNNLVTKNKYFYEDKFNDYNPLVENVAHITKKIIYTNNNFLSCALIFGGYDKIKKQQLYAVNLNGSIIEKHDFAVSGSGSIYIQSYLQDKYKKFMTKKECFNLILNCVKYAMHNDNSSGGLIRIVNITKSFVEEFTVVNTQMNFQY
Sequence of Pf20S β1 (Q8I6T3 42-270): as the sequence (Q8I6T3 42-270) above
Sequence of Pf20S β1 (Q06323 whole entry partner): as the sequence (Q06323 whole entry partner) above
Sequence of Pf20S β5 (Q8IJT1 61-271): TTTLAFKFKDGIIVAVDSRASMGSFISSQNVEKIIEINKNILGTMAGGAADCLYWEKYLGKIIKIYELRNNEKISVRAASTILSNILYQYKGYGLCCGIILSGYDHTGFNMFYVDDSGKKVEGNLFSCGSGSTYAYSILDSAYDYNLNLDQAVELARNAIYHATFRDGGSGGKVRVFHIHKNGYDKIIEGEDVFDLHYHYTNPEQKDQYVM
Sequence of Pf20S β5 (A0A5K1K7U1 29-240): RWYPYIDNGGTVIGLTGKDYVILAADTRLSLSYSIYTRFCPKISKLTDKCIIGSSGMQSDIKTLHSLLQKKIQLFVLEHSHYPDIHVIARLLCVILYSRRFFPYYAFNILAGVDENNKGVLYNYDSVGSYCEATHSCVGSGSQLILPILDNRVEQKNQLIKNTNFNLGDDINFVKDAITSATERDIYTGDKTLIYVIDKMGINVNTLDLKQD
Sequence of Pf20S β5 (Q06323 whole entry partner): as the sequence (Q06323 whole entry partner) above

Turning to `C[C@@]12OC(=O)[C@]1([C@@H](O)[C@@H]1C=CCCC1)NC(=O)[C@@H]2CCCl` [Marizomib], the “effect on probe labeling of β5 (lower, 23 kDa) band” value in assay [1] is recorded as “eliminated the labeling of both bands”. Further, in assay [2], the IC50 is around 300 nM. Moreover, in assay [3], the “effect on probe labeling of β2 (upper, 25 kDa) band” value is “eliminated the labeling of both bands”. Further, the “inhibition of Pf20S-mediated cleavage of Ac-nPnD-amc (β1 activity)” value in assay [4] (time-course, Fig. 3b) is “inhibited”.

On to “Ac-Phe-Arg-Ser-Arg-epoxyketone [FRSR-ek]”, for which, in assay [5] (Fig. S4), the “inhibition of Pf20S activity with Z-VLR-amc (β2 substrate)” value was “effectively inhibited”.

Regarding “PA28α: human proteasome activator subunit 1 alpha, produced recombinantly in E. coli”, the “increase of Pf20S β2 subunit activity” value in assay [5] (200 nM PA28α, Z-VLR-amc) is listed as 2 fold. Besides, the “increase of Pf20S β5 subunit activity” value in assay [6] is listed as 8 fold. Also, the “increase of Pf20S β1 subunit activity” value in assay [4] (200 nM PA28α, Ac-nPnD-amc) stood at 4 fold.

As for “incorrectly assembled half-Pf20S (immature half proteasome with Ump1) (from UniProt Q8I6T3 1-270; Q8IJT1 1-271; Q7K6A9 1-265) (complex)”, the stoichiometry N in assay [7] turned out to be 2.
